This excerpt belongs to a sample that is enriched for hits.
AP ELISA ortho = alternative complement pathway inhibitors, primary screen, biochemical, ELISA, human serum, orthogonally pooled compounds; LPS-coated ELISA, C3 deposition; tested in compound mixtures; inhibition, % at 5 µM; actives 0.08% (n = 62,000);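 active means inhibition above 30% in each of the two pooled mixtures holding the compound, so the lower value exceeds 30%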;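 further: 0% = serum in Mg-EGTA without compound and 100% = EDTA serum blank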
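Test system: human serum complement alternative pathway, C3 deposition onto LPS / Medium: Mg2+-EGTA GVB++ buffer containing human serum at 1:15 dilution / Probe or stimulus: Plate-bound LPS / Times: 1 h at 37 °C / Signal: ELISA with HRP anti-human C3 antibody, TMB substrate, absorbance 450 nm / Measure: percent inhibition / Repeats: two pool placements per compound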
Ecoli tolC = growth inhibitors of E. coli tolC mutant, primary screen, strain BW25113 ΔtolC::kan, 384-well. actives 2.2% (n = 65,000). AID 573, 2007. OD615. growth inhibition, % at 10 µM (by protocol);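 active means growth inhibition at or above a cutoff equal to the mean over every tested compound plus 3 SD, cut at about 60% in these data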;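 further: growth measured after 20 h incubation at 37 °C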
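signal = optical density read at 615 nm | test system = E. coli ΔtolC::kan strain BW25113 | timing = 20 h compound exposure of bacteria at 37 °C | buffer or medium = LB medium plus 50 µg/mL kanamycin | compound dosing = 10 µM final, single dose | evaluation = % inhibition of E. coli growth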
E coli WT exp = growth inhibitors of wild-type E. coli, primary screen, strain BW25113, expanded library, OD600; OD600 absorbance; growth inhibition, % at 100 µM; actives 0.15% (n = 98,000); AID 710, 2007;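 active means growth inhibition above about 50% at one test dose, limit read from the data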;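 further: growth measured after 20 h incubation at 37 °C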
HePTP inh = inhibitors of human HePTP phosphatase, primary screen, biochemical, absorbance, leukemia target; actives 0.64% (n = 110,000); Tyrosine-protein phosphatase non-receptor type 7 (Homo sapiens), P35236; AID 521, 2006; inhibition, % at 20 µM; recombinant HePTP phosphatase activity, OD absorbance; in the data active means inhibition above about 50%;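 further: plate controls were vehicle for no effect and reference inhibitor for full effect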
Target sequence (P35236 whole entry, looked up): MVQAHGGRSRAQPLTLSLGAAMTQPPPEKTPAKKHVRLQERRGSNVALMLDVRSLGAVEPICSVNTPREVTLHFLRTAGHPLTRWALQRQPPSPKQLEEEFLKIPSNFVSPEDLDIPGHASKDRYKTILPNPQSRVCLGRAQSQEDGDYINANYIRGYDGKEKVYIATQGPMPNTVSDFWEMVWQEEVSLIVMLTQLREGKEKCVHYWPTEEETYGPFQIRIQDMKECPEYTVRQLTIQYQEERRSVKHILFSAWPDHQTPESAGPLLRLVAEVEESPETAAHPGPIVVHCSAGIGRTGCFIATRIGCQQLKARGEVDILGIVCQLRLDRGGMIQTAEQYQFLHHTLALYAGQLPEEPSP
MMP13 inh = human MMP13 inhibitors, primary screen, biochemical, FRET peptide cleavage; Collagenase 3 (Homo sapiens), P45452; MMP-13 fTHP FRET cleavage, Mca fluorescence; inhibition, % at 4 µM; actives 0.07% (n = 65,000); AID 570, 2006;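 active means inhibition above the mean of compound-free control plate wells plus 3 SD, cut at about 14% in these data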;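 further: 0% = DMSO wells and 100% = wells with reference MMP-13 inhibitor after basal subtraction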
E coli RNAP = E. coli RNAP inhibitors, biochemical. inhibition, %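 (tested at 10 µM)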. actives 0.2% (n = 62,000). AID 559, 2006. E. coli RNA polymerase, fluorescence transcription assay; in the data active means inhibition above about 20%;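 further: 0% = enzyme without compound and 100% = no enzyme blank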
An asterisk follows results filed as active.

CC1=NN(c2ccc(C(=O)O)cc2)C(=O)/C1=C\c1ccc(-c2cccc(C(=O)O)c2)o1 was read as HePTP inh 100.6*.
For COc1ccccc1-c1cc(C(=O)NCc2ccc(F)cc2)no1 the results were AP ELISA ortho 28.7, Ecoli tolC 91.7*, E coli WT exp -10.0, HePTP inh 10.7, MMP13 inh -2.6 and E coli RNAP 3.3.
Screening C/C=N/N=C1/NC(=O)C(CC(=O)Nc2ccc(Cl)c(Cl)c2)S1 (stereo unspecified) returned HePTP inh 9.6.
For COc1ccc(CNC(=O)c2cc(-c3ccccc3OC)on2)cc1 the results were AP ELISA ortho 0.6, Ecoli tolC 69.3*, E coli WT exp -2.0, HePTP inh -3.1, MMP13 inh -3.5 and E coli RNAP 3.1.
`COc1ccc(-n2c(SC)nc(O)c(Cc3ccccc3)c2=O)cc1` gave E coli WT exp -4.0 and HePTP inh -7.7.
Screening Cc1ccc(-c2nc3ccccc3s2)cc1NC(=O)COc1ccccc1[N+](=O)[O-] returned HePTP inh 6.1.
Screening O=C(Nc1cccc(C(F)(F)F)c1)c1ccco1 returned AP ELISA ortho 2.5, Ecoli tolC 13.8, E coli WT exp 2.0, HePTP inh 9.3, MMP13 inh 3.5 and E coli RNAP 3.2.
Screening Cc1cc(S(=O)(=O)Nc2c(C(=O)O)[nH]c3ccccc23)ccc1F returned AP ELISA ortho 2.7, Ecoli tolC -6.7, E coli WT exp -4.0, HePTP inh 1.0, MMP13 inh -0.2 and E coli RNAP 10.1.
`Cc1cccc(C(=O)CC(=O)c2cc(Cl)ccc2O)c1` gave E coli WT exp 49.0.
Cc1ccc(SCC(=O)Nc2ccccc2Br)cc1 was read as HePTP inh 8.1.
`Cc1cccc(NC(=O)C2CC(=O)N(c3ccc(Br)cc3)C2)n1` (stereo unspecified) gave HePTP inh 6.6.
Screening COc1cc2c(cc1OC)C(c1ccc(Br)cc1)OC1=C2C(=O)c2ccccc21 (stereo unspecified) returned HePTP inh -0.8.
For CCOC(=O)C1=C(O)/C(=C/c2ccco2)SC1=Nc1ccc(Cl)cc1 the results were HePTP inh 7.5.
`COc1ccc(NC(=O)N(C2CCCCC2)C(C)c2ccco2)c(OC)c1` (stereo unspecified) gave AP ELISA ortho -8.3, Ecoli tolC 68.6*, E coli WT exp -17.0, HePTP inh -6.8, MMP13 inh 4.6 and E coli RNAP -9.7.
`Cn1c(=O)c2c(nc(Br)n2CCCc2ccccc2)n(C)c1=O` gave AP ELISA ortho 10.4, Ecoli tolC 8.2, E coli WT exp 4.0, HePTP inh 4.7, MMP13 inh -1.4 and E coli RNAP 8.2.
For CC(C)(C)c1ccc(O)c(N)c1 the results were AP ELISA ortho -3.6, Ecoli tolC -1.4, E coli WT exp 3.0, HePTP inh -13.1, MMP13 inh 6.7 and E coli RNAP 24.3*.
COc1ccc(CCNc2oc(COc3ccccc3F)nc2C#N)cc1OC was read as AP ELISA ortho 25.4, Ecoli tolC 33.2, E coli WT exp -13.0, HePTP inh 4.3, MMP13 inh 0.3 and E coli RNAP 1.6.
For COc1ccc(Br)cc1/C=C1\C(=O)NC(=S)N(c2ccc(C)cc2)C1=O the results were HePTP inh 13.6.
`Cc1ccc(OCC(=O)Nc2ccc(OC(F)(F)F)cc2)c(C)c1` gave HePTP inh -3.3.
`Cc1ccc(Cn2c(CN(C)Cc3ccccc3)nc3c2c(=O)n(C)c(=O)n3C)cc1` gave AP ELISA ortho 5.2, Ecoli tolC 49.9, E coli WT exp -5.0, HePTP inh 4.4, MMP13 inh 6.5 and E coli RNAP 8.6.
For CCCC1=NN2C(=N)/C(=C/c3ccc(-c4ccc([N+](=O)[O-])cc4Br)o3)C(=O)N=C2S1 the results were HePTP inh 75.9*.
`CCc1nnc(NC(=O)C2CC3CCC2C3)s1` (stereo unspecified) gave HePTP inh -9.0.
For CC(C)(C)c1ccc(OCC(=O)NCCO)cc1 the results were HePTP inh 11.0.
N=C1S/C(=C\c2ccc(-c3cccc(C(=O)O)c3)o2)C(=O)N1c1ccc2c(c1)OCO2 was read as HePTP inh 102.7*.
`Cc1ccc(OCC(=O)Nc2ccccc2N2CCOCC2)c(C)c1` gave E coli WT exp 6.0.
For COC(=O)c1ccc(C2c3c(n[nH]c3C)C(=O)N2c2ccc(C)cc2)cc1 (stereo unspecified) the results were AP ELISA ortho 12.9, Ecoli tolC 74.7*, E coli WT exp 4.0, HePTP inh -9.0, MMP13 inh 5.8 and E coli RNAP 0.5.
Screening CCOC(=O)c1cccc(-c2ccc(/C=C3\Sc4ccccc4C3=O)o2)c1 returned HePTP inh -16.4.
For COc1ccc(Cn2c(-c3ccco3)nc3oc4ccccc4c(=O)c3c2=O)cc1 the results were AP ELISA ortho 0.6, Ecoli tolC -31.0, E coli WT exp -21.0, HePTP inh 7.7, MMP13 inh 2.4 and E coli RNAP 4.4.
COc1ccc2c(-c3ccccc3)cc(N3CCOCC3)nc2c1 was read as AP ELISA ortho 14.9, Ecoli tolC 100.0*, E coli WT exp -14.0, HePTP inh 5.1, MMP13 inh -34.6 and E coli RNAP -3.0.
Screening CN1C(=O)C2(OCC(COc3ccc(Cl)cc3)O2)c2ccccc21 (stereo unspecified) returned AP ELISA ortho 17.2, Ecoli tolC 70.6*, E coli WT exp -8.0, HePTP inh 2.6, MMP13 inh 1.4 and E coli RNAP 15.0.
Screening CCOC(=O)C1=NN(C(=O)c2cccc([N+](=O)[O-])c2)C(O)(c2ccc(Cl)cc2)C1 (stereo unspecified) returned HePTP inh 103.9*.
CC(C)Cn1c(=O)c(C(=O)Nc2cnccn2)c(O)c2ccccc21 was read as AP ELISA ortho 0.5, Ecoli tolC 100.0*, E coli WT exp -9.0, HePTP inh 4.5, MMP13 inh 4.6 and E coli RNAP 7.7.
CN(C)c1nc(SCCOC(=O)Nc2ccccc2)nc(N(C)C)n1 was read as AP ELISA ortho -17.8, Ecoli tolC 85.5*, E coli WT exp -29.0, HePTP inh -7.6, MMP13 inh 3.8 and E coli RNAP 6.4.
`O=C(Nc1ccc(-c2nc3ccccc3s2)c(O)c1)c1ccc2c(c1)OCCO2` gave HePTP inh 67.9*.
For CCn1c(SCC(=O)Nc2nc(-c3ccccc3)cs2)nnc1-c1ccccc1O the results were AP ELISA ortho 6.0, Ecoli tolC 86.0*, E coli WT exp -1.0, HePTP inh -2.7, MMP13 inh 3.7 and E coli RNAP 3.0.
Cc1c(NC(=S)Nc2ccc(Cl)cc2)c(=O)n(-c2ccccc2)n1C was read as HePTP inh 4.8.
Cc1ccc(C(=O)N2c3ccc(F)cc3CCC2C)o1 (stereo unspecified) was read as AP ELISA ortho -5.9, Ecoli tolC 16.4, E coli WT exp -5.0, HePTP inh -4.0, MMP13 inh 0.5 and E coli RNAP 6.0.
